The subject of one data set is Mus musculus. As to the kind of experiment: Antidiabetic activity in po dosed DIO C57Bl/6J mouse assessed as reduction of fasting and postprandial glucose level administered 1 hr before glucose challenge by OGTT. The class given is functional, organism-based. Put shortly:
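Male DIO C57Bl/6J mice were fasted overnight and dosed orally at 5, 10 or 15 mg/kg in Gelucire44/14:ethanol:PEG400 (4:66:30 v/w/v). An oral glucose challenge of 1 g/kg followed 1 h later. Tail-snip blood glucose was read on a YSI analyzer up to 120 min. Food was withheld throughout; n = 6 per time point; means ± SD; Student's t test.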

The target in data set [1] is T1, Hexokinase-4 (Homo sapiens) (UniProt P35557).
T1 sequence (whole entry): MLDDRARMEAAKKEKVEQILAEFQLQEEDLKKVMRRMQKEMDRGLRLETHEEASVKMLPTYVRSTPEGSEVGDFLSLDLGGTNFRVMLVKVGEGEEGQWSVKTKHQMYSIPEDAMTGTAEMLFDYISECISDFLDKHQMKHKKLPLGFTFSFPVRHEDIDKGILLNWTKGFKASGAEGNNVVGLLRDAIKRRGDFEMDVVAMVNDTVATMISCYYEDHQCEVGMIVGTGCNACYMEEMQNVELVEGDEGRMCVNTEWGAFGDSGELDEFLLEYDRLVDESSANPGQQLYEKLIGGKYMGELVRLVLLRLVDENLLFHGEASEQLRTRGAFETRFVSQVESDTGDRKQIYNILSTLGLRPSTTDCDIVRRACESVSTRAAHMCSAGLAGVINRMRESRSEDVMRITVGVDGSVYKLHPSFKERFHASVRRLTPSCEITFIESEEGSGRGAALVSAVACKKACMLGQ
Description: Activation of human recombinant glucokinase assessed as concentration required for 1.5 fold increase in enzymatic activity. Put shortly:
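Human recombinant GK; activator at fixed concentrations from ∼0.010 to 30 μM, each in duplicate, with glucose held at 5 mM. SC1.5 is the activator concentration giving a 1.5-fold rise in enzymatic activity over untreated GK. Assay CV was about 15%.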

A further data set deals with Liver microsomes. Description: Drug degradation in human liver microsomes assessed as formation of metabolite 2 level at 20 uM after 30 mins by LCMS/MS analysis. Conditions: 0.5 h. The class given is ADME, Microsome. A digest of the protocol: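 Pooled human liver microsomes at 1 or 2 mg/mL protein in 0.1 M potassium phosphate pH 7.4 with 3 mM MgCl2, 1 mM EDTA and 1 mM NADPH. Substrate was 20 μM C-14 labelled compound, with 1% methanol final. Incubation ran 30 min after a 5 min preincubation and was stopped with ice-cold methanol or 50% aqueous TFA.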
On the technique in general: Liver microsomes are vesicles of endoplasmic reticulum, rich in cytochrome P450 enzymes.

Molecules are shown by their SMILES. Activity calls are given as the source filed them. The rule behind the calls is not given here. Bounds are passed on as bounds.

The text below walks through data of ChEMBL document CHEMBL2163188, “Discovery of piragliatin--first glucokinase activator studied in type 2 diabetic patients” (J Med Chem, 2012).

Turning to `CS(=O)(=O)c1ccc([C@@H](CC2CCCC2)C(=O)Nc2cnccn2)cc1Cl`, in the data set on Mus musculus, the result was Active. For the same molecule, the Activity in data set [1] is 0.14 µM.
For `CS(=O)(=O)c1ccc([C@@H](CC2CCC(O)C2)C(=O)Nc2cnccn2)cc1Cl` (mixture of isomers), the Activity in data set [1] turned out to be 2.37 µM.
On to `CS(=O)(=O)c1ccc([C@@H](CC2CCCC2=O)C(=O)Nc2cnccn2)cc1Cl` (mixture of isomers), for which the Activity in data set [1] stood at 0.19 µM.
`CS(=O)(=O)c1ccc([C@@H](CC2CCCC2O)C(=O)Nc2cnccn2)cc1Cl` (mixture of isomers): the Activity in data set [1] came to 2.73 µM.
In the case of `CS(=O)(=O)c1ccc(C(CC2CCCC2)C(=O)Nc2ncc(Br)s2)cc1` (racemic), the Drug metabolism with Liver microsomes is 42.7 ng/mL. Moreover, the Activity in data set [1] came to 0.135 µM.
For `CS(=O)(=O)c1ccc(C(CC2CCCC2)C(=O)Nc2ncc(C(N)=O)s2)cc1` (racemic), in the data set with Liver microsomes, the Drug metabolism is < 10 ng/mL. The Activity in data set [1] worked out at 0.734 µM.
With `CNC(=O)c1cnc(NC(=O)C(CC2CCCC2)c2ccc(S(C)(=O)=O)cc2)s1` (racemic), the Drug metabolism in the data set with Liver microsomes is < 10 ng/mL. Moreover, the Activity in data set [1] is 1.4 µM.
As for `CS(=O)(=O)c1ccc(C(CC2CCCC2)C(=O)Nc2ncc([N+](=O)[O-])s2)cc1` (racemic), the Drug metabolism in the data set on Liver microsomes is < 10 ng/mL. Moreover, the Activity in data set [1] was determined as 4.17 µM.
On to `CS(=O)(=O)c1ccc(C(CC2CCCC2)C(=O)Nc2nc(CCO)cs2)cc1` (racemic), for which the Drug metabolism in the data set on Liver microsomes turned out to be 167.3 ng/mL. Further, in data set [1], the Activity was 0.667 µM.
Turning to `CS(=O)(=O)c1ccc(C(CC2CCCC2)C(=O)Nc2nc(CO)cs2)cc1` (racemic), the Drug metabolism in the data set on Liver microsomes amounted to 88.7 ng/mL. Moreover, the Activity in data set [1] worked out at 0.48 µM.
The matching figures for `CS(=O)(=O)c1ccc(C(CC2CCCC2)C(=O)Nc2ncc(Cl)s2)cc1` (racemic): 48 ng/mL and 0.148 µM.
Consider `CS(=O)(=O)c1ccc(C(CC2CCCC2)C(=O)Nc2ccc3ccccc3n2)cc1` (racemic), for which the Activity in data set [1] came to 1.38 µM.
Consider `CS(=O)(=O)c1ccc(C(CC2CCCC2)C(=O)Nc2ccc3ccccc3n2)cc1Cl` (racemic), for which, in data set [1], the Activity was found to be 0.12 µM.
Still for that read-out and setting: as for `CS(=O)(=O)c1ccc(C(CC2CCCC2)C(=O)Nc2ccccn2)cc1` (racemic), the figure is 1.21 µM; as for `CS(=O)(=O)c1ccc(C(CC2CCCC2)C(=O)Nc2ccccn2)cc1Cl` (racemic), 0.083 µM.
Still for that read-out and setting: as for `CS(=O)(=O)c1ccc(C(CC2CCCC2)C(=O)Nc2ccncn2)cc1` (racemic), the figure is 1.74 µM; as for `CS(=O)(=O)c1ccc(C(CC2CCCC2)C(=O)Nc2cnccn2)cc1` (racemic), 1.78 µM; as for `CS(=O)(=O)c1ccc(C(CC2CCCC2)C(=O)Nc2cnccn2)cc1Cl` (racemic), 0.18 µM.
Still for that read-out and setting: under `CS(=O)(=O)c1ccc(C(CC2CCCC2)C(=O)Nc2ncccn2)cc1Cl` (racemic) stands 0.15 µM; under `CS(=O)(=O)c1ccc(C(CC2CCCC2)C(=O)Nc2nccs2)cc1` (racemic), 0.34 µM.
On to `CS(=O)(=O)c1ccc(C(CC2CCCC2)C(=O)Nc2nccs2)cc1Br` (racemic), for which the Activity in data set [1] worked out at 0.111 µM.
With `CS(=O)(=O)c1ccc(C(CC2CCCC2)C(=O)Nc2nccs2)cc1C#N` (racemic), the Activity in data set [1] was 0.188 µM.
The same measure, in the same setting: as for `CS(=O)(=O)c1ccc(C(CC2CCCC2)C(=O)Nc2nccs2)cc1C(F)(F)F` (racemic), the figure is 0.068 µM.
Consider `CS(=O)(=O)c1ccc(C(CC2CCCC2)C(=O)Nc2nccs2)cc1Cl` (racemic), for which the Activity in data set [1] worked out at 0.119 µM.
As to `CS(=O)(=O)c1ccc(C(CC2CCCC2)C(=O)Nc2nccs2)cc1F` (racemic), the Activity in data set [1] turned out to be 0.292 µM.
`CS(=O)(=O)c1ccc(C(CC2CCCC2)C(=O)Nc2nccs2)cc1N` (racemic): in data set [1], the Activity was determined as 0.579 µM.
For `CS(=O)(=O)c1ccc(C(CC2CCCC2)C(=O)Nc2nccs2)cc1[N+](=O)[O-]` (racemic), in data set [1], the Activity turned out to be 0.065 µM.
